# Screening data (PubChem BioAssay)
# Compounds with a hit are over-represented: about 3.7% of the library has one in this group of screens.
# RBBP9 inhibitor = human RBBP9 inhibitors, primary screen, biochemical, fluorescence polarization, FP-Rh probe, HTS; Serine hydrolase RBBP9 (Homo sapiens), O75884; recombinant RBBP9; inhibition, % at 7.94 µM; actives 0.2% (n = 220,000);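 active = inhibition above the campaign mean of all tested compounds plus 3 SD, cut at about 14% in these data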;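 also: plate controls were DMSO wells with RBBP9 for no effect and wells lacking RBBP9 protein for full effect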
#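 Test system: recombinant human RBBP9; Timing: 30 min then 45 min, 25 °C; Detection: fluorescence polarization; Control set: RBBP9 with DMSO as uninhibited control, no-protein wells as full inhibition; Compound dosing: one concentration, 7.94 µM nominal, 0.794% DMSO; Probe or stimulus: FP-Rh activity-based probe, 375 nM before mixing.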
# eIF4E 4G PPI = eIF4E–eIF4G protein interaction inhibitors, primary screen, biochemical, uHTS, TR-FRET, eIF4GI fragment. TR-FRET eIF4E-eIF4GI(517-606) binding, 2 h. inhibition, % at 21.7 µM. AID 782, 2007. actives 0.37% (n = 220,000);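 also: 0% = full FRET control wells and 100% = background wells lacking eIF4GI fragment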
# WT yeast gro inh = growth inhibition of WT strain, primary screen, mitochondrial fusion inhibitor project, WT and mutant strains, chemical genetic | mitochondrial fusion phenotypic screen | inhibition, % at 10 µM | actives 2.1% (n = 190,000) | AID 1362, 2008; in the data active = inhibition above about 58%; tested in S. cerevisiae
# p47phox inh = p47phox/p22phox peptide binding inhibitors, primary screen, biochemical, uHTS, NADPH oxidase regulatory subunit; fluorescence polarization, 2 h; actives 0.53% (n = 220,000); inhibition, % at 24.7 µM;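 also: 0% = p47phox with labelled peptide and 100% = labelled peptide alone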
# EBV gp42 block = Epstein-Barr virus gp42 inhibitors, primary screen, biochemical, uHTS, fluorescence polarization; AID 1085, 2008; Glycoprotein 42 (Epstein-Barr virus (strain AG876)), Q1HVG2; Fluorescence polarization binding assay, mP read-out; inhibition, % (tested at 21.74 µM); actives 0.42% (n = 220,000); in the data active = inhibition above about 50%
# 14-3-3 Bad PPI = inhibitors of 14-3-3 zeta/Bad binding, primary screen, biochemical, TR-FRET, bovine 14-3-3 zeta; 14-3-3 protein zeta/delta (Bos taurus), P63103; TR-FRET 14-3-3zeta/Dy647-pBad peptide displacement, 1 h; inhibition, % at 21.7 µM; actives 0.71% (n = 220,000);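 active = inhibition above about 70%, limit read from the data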;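 also: 0% = full 14-3-3 plus peptide FRET controls and 100% = background without 14-3-3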
# The depositor's hits bear a star; · = not tested or not shown; + = active, no number; [ ] = remark or other dose.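 The calls were made as follows, unless noted: active = inhibition above about 30% (limit read from the data); inactive = the rest.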
SMILES,RBBP9 inhibitor,eIF4E 4G PPI,WT yeast gro inh,p47phox inh,EBV gp42 block,14-3-3 Bad PPI
O=C(COc1cc(O)c2c(=O)cc(-c3ccccc3)oc2c1)c1ccc(F)cc1,-3,-10,11,32*,4,24
COc1ccc(N/C(=N\c2nc(C)cc(C)n2)NC(=O)C(C)C)cc1OC,1,-1,-8,-5,-11,76*
CCC(C)(C)NC(=O)C(c1ccncc1)N(C(=O)c1sc(C)nc1C)c1ccc(C)cc1 (stereo not drawn),-5,1,-11,-3,-14,-2
Cc1ccc(C(=O)CSc2ccc(-c3cccnc3)nn2)cc1,-8,0,-5,6,-2,-9
Oc1ccc(N=Nc2n[nH]c(-c3ccccc3)n2)cc1,-4,4,9,-23,-7,23
CCc1cc2cc3c(cc2nc1SCC(=O)Nc1cc(C)on1)OCO3,-7,-56,-57,-4,-20,82*
Cc1ccc(-n2nnnc2SCC(=O)N2CCc3ccccc3C2)cc1,-5,4,57,-7,-11,1
COc1ccc(N2CCN(C(=O)Cn3nnc(-c4ccc(N(C)C)cc4)n3)CC2)cc1,-5,-8,0,17,-4,77*
O=C(CSc1ncnc2scc(-c3ccccc3)c12)Nc1ccc(C(=O)O)cc1,-5,0,·,0,0,11
Cn1c(=O)c2nc3ccccc3nc2n(C)c1=O,-1,17,10,-14,1,22
O=C(NNS(=O)(=O)c1ccc(Br)cc1)c1cccs1,-4,1,10,-9,-20,-7
C=CCOc1ccn(C)c(=O)n1,-2,-10,·,2,-19,-2
O=C(Nc1nnc(-c2ccccc2Cl)o1)c1cc2cc([N+](=O)[O-])ccc2s1,-17,8,21,2,68*,45
COC(=O)c1sc(N2C(=O)c3oc4ccccc4c(=O)c3C2c2cccs2)nc1C (stereo not drawn),-1,9,12,49*,-3,50
CCCN1C(=O)/C(=C\C=C2/C=CN(CC)c3ccccc32)SC1=S,7,-5,59*,-22,-13,6
O=C(CSCc1ccc([N+](=O)[O-])cc1)Nc1ccccc1C(=O)O,-7,1,-29,-2,-16,4
O=C(Nc1cccc(-c2nc3cccnc3s2)c1)c1cccnc1Cl,-7,-4,·,-2,9,7
COc1cccc(-n2nnnc2SCC(=O)Nc2ccc(C(C)=O)cc2)c1,1,-4,-13,4,-18,38
Cc1cccc(C)c1-n1nnnc1C1(Nc2ccccc2)CCCCC1,-17,0,73*,0,-11,-3
COc1ccc(Cn2cnc3c(N)c(C)c(C)cc32)cc1,-4,3,-12,-8,-14,-14
c1ccc(-c2nc(N3CCN(c4ccccc4)CC3)nc(-n3ccnc3)n2)cc1,-2,5,68*,58*,7,6
Nc1nc(SCc2ccc(Cl)cc2Cl)n[nH]1,-3,1,-5,-17,1,10
COc1nc(NC(C)C)nc(N(C#N)CN2C(=O)c3ccccc3S2(=O)=O)n1,4,1,·,-8,-28,1
O=C(O)c1[nH]c2ccc([N+](=O)[O-])cc2c1-c1ccccc1,-3,1,·,-12,-5,0
COc1cccc([C@@H]2Oc3ccc(OC)cc3C(=O)[C@H]2OC(=O)NCc2ccc3c(c2)OCO3)c1,-8,-1,14,-54,-16,-7
SMILES,RBBP9 inhibitor,eIF4E 4G PPI,WT yeast gro inh,p47phox inh,EBV gp42 block,14-3-3 Bad PPI
CC(=O)Nc1ccc(S(=O)(=O)NCc2ccc(C(=O)NCc3ccc(Cl)cc3)cc2)cc1,-9,-37,6,12,-4,74*
Clc1ccc(Nc2ccccc2)nn1,0,0,·,-4,-9,-2
COc1ccc(C2C(C(=O)Nc3cc(OC)c(OC)c(OC)c3)c3ccccc3C(=O)N2C)cc1OC (stereo not drawn),-6,-3,-13,-3,-29,-12
CCC(C)(C)c1ccc(OCCCC[n+]2ccc(C)cc2)c(C(C)(C)CC)c1,-10,9,99*,33*,3,20
Cc1ccc(C)c(N(C(=O)Cn2nnc(-c3cccs3)n2)C(C(=O)NC2CCCC2)c2ccncc2)c1 (stereo not drawn),-6,3,9,0,-16,-6
COc1ccc(-c2oc(NC(=O)c3ccc(C)cc3)c(C#N)c2-c2ccc(OC)cc2)cc1,-8,-12,10,-15,7,87*[fluorescence artefact?]
Cc1ccnc(N2C(=O)c3cccc4c([N+](=O)[O-])ccc(c34)C2=O)c1,-4,7,57,-4,67*,19
O=C(Nc1cccc(S(=O)(=O)N2CCCCC2)c1)Nc1ccc(Cl)cc1Cl,-18,9,82*,-40,-14,-7
CCCn1c(N)c(N(CCOC)C(=O)/C=C/c2ccc(C(=O)OC)cc2)c(=O)[nH]c1=O,-7,-5,19,-9,-16,13
CCN(CC)CCNC(=O)Cn1nc(Cc2ccccc2)c2ccccc2c1=O,-7,6,60*,-9,-26,3
CCCc1[nH]n(-c2ccc([N+](=O)[O-])cc2)c(=O)c1C(C)=NCc1ccncc1,2,-2,·,-4,10,-8
Nc1c(C(=O)NCc2ccco2)sc2nc3c(cc12)C(=O)CCC3,0,32*[fluorescence artefact?],-1,-17,45,10
Cc1ccc(Sc2c(C)nn(C(=O)C3CC3)c2C)cc1,-6,1,85*,-8,8,-4
COc1ccc(CN=C2NC(=O)CC(C(=O)Nc3ccc(F)cc3)S2)cc1 (stereo not drawn),-7,36*,3,1,-7,86*[fluorescence artefact?]
COc1ccc(C2SCC(=O)N2CCc2ccc(OC)c(OC)c2)cc1 (stereo not drawn),-14,-5,26,1,-2,-2
COc1ccc(Cn2c3ccc(OC)cc3c3nc4ccccc4nc32)cc1,-6,-5,-9,16,67*,38
O=C(CNc1n[nH]c(=O)[nH]c1=O)N/N=C/C1CC=CCC1 (stereo not drawn),-11,-4,·,-5,0,-1
Nn1c(SCC(=O)N2CCOCC2)nnc1C1CC1,-8,-1,-12,0,0,-19
CC(C)c1nc2sc3c(SCC(N)=O)ncnc3c2c2c1CCC2,-4,-51,·,-24,-6,-42
COc1ccc(/C(C#N)=C/c2ccccn2)cc1,-9,5,·,-6,-5,3
O=C(Nc1ccccn1)c1cc(-c2cccc(Cl)c2)nc2ccccc12,-16,-1,65*,-5,-20,11
